For data set [1], the system named is Mus musculus. The experiment in a line: Neurotoxicity in Swiss albino mouse assessed as alteration in motor activity at 30 mg/kg, po administered 60 mins prior to testing measured for 5 mins by rotarod test relative to untreated-control. Format: toxicity, organism-based. Set-up: dose 30 mg/kg, route oral. The conditions noted are these: in vivo. The procedure, abridged:
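Mice were trained twice the day before to stay 5 min on a rotarod turning at 10 rev/min. Twenty-four hours later they received 30 mg/kg p.o. or vehicle. Sixty minutes after dosing they were placed on the roller for 5 min, and the number of falls was recorded as the neurological deficit.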

In data set [2] the test system is Mus musculus. Briefly: Neurotoxicity in Swiss albino mouse assessed as alteration in motor activity at 30 mg/kg, po administered 60 mins prior to testing measured for 5 mins by open field test relative to untreated-control. As to conditions: in vivo. Set-up: dose 30 mg/kg, route oral. It counts as toxicity, organism-based. The procedure, abridged: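 Male Albino-Swiss mice, n = 6, received 30 mg/kg p.o. or vehicle. Sixty minutes after dosing, each mouse was placed alone in a chamber whose floor was divided into 50 squares of 5 × 5 cm. Squares crossed were counted over 5 min.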

A short description of data set [3]: Toxicity in po dosed Swiss albino mouse. It counts as organism-based. The conditions noted are these: in vivo. The procedure, abridged:
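Acute oral toxicity per WHO and OECD guidelines. Male Albino-Swiss mice (20–24 g), 6 per group, held at 20 ± 2 °C on a 12 h light/dark cycle. Given single oral doses rising to 2000 mg/kg, as a suspension in 5% ethyl acetate at 5 mL/kg. Behaviour watched from 5 h after dosing, then daily to day 14. LD50 from nonlinear regression of percent deaths against dose.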

Data set [4] concerns Mus musculus. The experiment in a line: Antinociceptive activity in Swiss albino mouse assessed as inhibition of acetic-acid induced abdominal writhing at 30 mg/kg, po administered prior to acetic-acid challenge measured after 30 mins relative to untreated-control. As to conditions: Abdomen, 0.5 h. It counts as functional. The procedure, abridged: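 Male Albino-Swiss mice (20-24 g), n = 6, were pretreated orally at 30 mg/kg in 5% ethyl acetate vehicle (5 mL/kg). Writhing was induced with 1.2% (v/v) acetic acid i.p. Writhes (abdominal contraction, body stretching, hind-limb extension) were counted for 30 min starting immediately after injection and compared with the control group. ANOVA/Bonferroni, P < 0.05.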

Data set [5] has as its system Mus musculus. The experiment in a line: Toxicity in Swiss albino mouse assessed as disorientation up to 2000 mg/kg, po measured from 5 hrs post-dose to 14 days relative to untreated-control. It counts as organism-based. Set-up: dose 2000 mg/kg, route oral. The conditions noted are these: in vivo. The procedure, abridged:
(§1)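 Acute toxicity followed WHO and OECD guidelines. Male Albino-Swiss mice received single oral doses increasing up to 2000 mg/kg. Behaviour (disorientation, hyperactivity, piloerection, hyperventilation) was observed from 5 h after dosing and then daily until day 14. LD50 was estimated by nonlinear regression of % deaths against dose.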

The test system of data set [6] is Mus musculus. The experiment in a line: Toxicity in Swiss albino mouse assessed as hyperventilation up to 2000 mg/kg, po measured from 5 hrs post-dose to 14 days relative to untreated-control. Set-up: dose 2000 mg/kg, route oral. It counts as organism-based. The conditions noted are these: in vivo. The procedure, abridged: as §1
For data set [7], the system named is Mus musculus. Briefly: Antinociceptive activity in Swiss albino mouse assessed as increase in tail-flick latency at 30 mg/kg, po measured up to 120 mins relative to untreated-control. It counts as functional, organism-based. Set-up: dose 30 mg/kg. The procedure, abridged:
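Male Albino-Swiss mice (20-24 g), n = 6 per group, given 30 mg/kg p.o. as a suspension in 5% ethyl acetate vehicle (5 mL/kg). Tail-flick latency was measured every 20 min: two pre-dose readings were averaged as baseline, then six post-dose readings. Results are expressed as % increase over baseline and as AUC from 20-120 min. ANOVA with Bonferroni test, P < 0.05.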

In data set [8] the test system is Mus musculus. Briefly: Toxicity in Swiss albino mouse assessed as piloerection up to 2000 mg/kg, po measured from 5 hrs post-dose to 14 days relative to untreated-control. Format: organism-based. Set-up: dose 2000 mg/kg, route oral. The conditions noted are these: in vivo. The procedure, abridged:
as §1

The test system of data set [9] is Mus musculus. Briefly: Toxicity in Swiss albino mouse assessed as hyperactivity up to 2000 mg/kg, po measured from 5 hrs post-dose to 14 days relative to untreated-control. It counts as organism-based. Set-up: dose 2000 mg/kg, route oral. The conditions noted are these: in vivo. The procedure, abridged: as §1
The subject of data set [10] is Mus musculus. Briefly: Antinociceptive activity in mouse assessed as inhibition of acetic-acid induced abdominal writhing at 50 mg/kg administered 60 mins prior to acetic-acid challenge. Format: functional. As to conditions: Abdomen.

The source made the active and inactive calls. The calls are words filed in the database; no cut-off is given here.

For the compound `O=C(O)[C@H]1CCC[C@@H](c2ccc3ccccc3c2)O1`, the Activity entry with Mus musculus [1], in the data set on Mus musculus [2], with Mus musculus [5], in the data set on Mus musculus [6], in the data set on Mus musculus [8] and in the data set on Mus musculus [9] was “Non-toxic” throughout. The compound further had an LD50 in data set [3] of more than 2000 mg/kg. In the data set on Mus musculus [4], the inhibition in vivo at 30 mg/kg was found to be 43.1%. The outcome with Mus musculus [7] was Active.
Turning to `CC[C@@H]1CCC[C@H](C(=O)O)O1` (racemic), the Activity result in the data set on Mus musculus [1], with Mus musculus [2], in the data set on Mus musculus [5], in the data set on Mus musculus [6], with Mus musculus [8] and in the data set on Mus musculus [9] was “Non-toxic” each time. The compound also came in with an LD50 in [3] of more than 2000 mg/kg. Further, the inhibition in vivo at 30 mg/kg in the data set with Mus musculus [4] amounted to 14.1%. Further, the inhibition in vivo at 50 mg/kg in the data set on Mus musculus [10] is 15%. In the data set on Mus musculus [7], the result was Active.
Turning to `O=C(O)[C@H]1CCC[C@@H](c2cccc3ccccc23)O1` (relative stereo), the Activity entry in the data set with Mus musculus [1], with Mus musculus [2], with Mus musculus [5], in the data set on Mus musculus [6], with Mus musculus [8] and with Mus musculus [9] was “Non-toxic” each time. This compound registered a 50% lethal dose (LD50) in [3] of more than 2000 mg/kg. Moreover, in the data set with Mus musculus [4], the inhibition in vivo at 30 mg/kg worked out at 49%. In addition, the result in the data set on Mus musculus [7] was Active.
For `OC[C@H]1CCC[C@@H](c2ccc3ccccc3c2)O1` (relative stereo), the Activity result with Mus musculus [1], in the data set with Mus musculus [2], with Mus musculus [5], with Mus musculus [6], in the data set on Mus musculus [8] and in the data set with Mus musculus [9] was “Non-toxic” in each case. Further, the LD50 in [3] is more than 2000 mg/kg. Moreover, the inhibition in vivo at 30 mg/kg with Mus musculus [4] worked out at 55.7%. For the same compound, in the data set on Mus musculus [7], the result was Active.
For `OC[C@H]1CCC[C@@H](c2cccc3ccccc23)O1` (relative stereo), the Activity result in the data set on Mus musculus [1], in the data set on Mus musculus [2], in the data set with Mus musculus [5], in the data set with Mus musculus [6], with Mus musculus [8] and in the data set with Mus musculus [9] was “Non-toxic” in each case. The compound also displayed an LD50 in data set [3] of more than 2000 mg/kg. The inhibition in vivo at 30 mg/kg with Mus musculus [4] was found to be 39.2%. Besides, in the data set with Mus musculus [7], the result was Active.
`CC(C)C(=O)OC[C@H]1C[C@@H](Cl)C[C@@H](c2ccc3ccccc3c2)O1` (relative stereo): the Activity entry in the data set on Mus musculus [1], in the data set on Mus musculus [2], in the data set on Mus musculus [5], in the data set with Mus musculus [6], in the data set with Mus musculus [8] and in the data set with Mus musculus [9] was “Non-toxic” in each case. The LD50 in data set [3] is more than 2000 mg/kg. In the data set on Mus musculus [4], the inhibition in vivo at 30 mg/kg turned out to be 44.4%. For the same compound, the outcome in the data set with Mus musculus [7] was Active.
As to `CC(C)C(=O)OC[C@H]1C[C@@H](Cl)C[C@@H](c2cccc3ccccc23)O1` (relative stereo), the Activity result in the data set with Mus musculus [1], in the data set with Mus musculus [2], with Mus musculus [5], in the data set on Mus musculus [6], in the data set with Mus musculus [8] and in the data set on Mus musculus [9] was “Non-toxic” each time. Besides, the LD50 in data set [3] is more than 2000 mg/kg. For the same compound, in the data set on Mus musculus [4], the inhibition in vivo at 30 mg/kg was 38.4%. The result in the data set with Mus musculus [7] was Active.
For `OC[C@H]1C[C@@H](Cl)C[C@@H](c2ccc3ccccc3c2)O1` (relative stereo), the Activity entry in the data set on Mus musculus [1], with Mus musculus [2], in the data set on Mus musculus [5], in the data set with Mus musculus [6], in the data set on Mus musculus [8] and in the data set on Mus musculus [9] was “Non-toxic” in each case. Besides, in data set [3], the LD50 is more than 2000 mg/kg. For the same compound, in the data set with Mus musculus [4], the inhibition in vivo at 30 mg/kg was 46.6%. The outcome in the data set with Mus musculus [7] was Active.
For `OC[C@H]1C[C@@H](Cl)C[C@@H](c2cccc3ccccc23)O1` (relative stereo), the Activity result in the data set with Mus musculus [1], in the data set with Mus musculus [2], in the data set with Mus musculus [5], in the data set on Mus musculus [6], in the data set on Mus musculus [8] and in the data set with Mus musculus [9] was “Non-toxic” in each case. In data set [3], this compound yielded an LD50 of more than 2000 mg/kg. The inhibition in vivo at 30 mg/kg in the data set on Mus musculus [4] amounted to 87.5%. The outcome in the data set with Mus musculus [7] was Active.
For `O=C(O)[C@H]1C[C@@H](Cl)C[C@@H](c2ccc3ccccc3c2)O1` (relative stereo), the Activity entry in the data set with Mus musculus [1], with Mus musculus [2], in the data set on Mus musculus [5], with Mus musculus [6], with Mus musculus [8] and in the data set on Mus musculus [9] was “Non-toxic” each time. In [3], this compound registered an LD50 of more than 2000 mg/kg. Moreover, in the data set with Mus musculus [4], the inhibition in vivo at 30 mg/kg is 28.1%. Also, the result in the data set on Mus musculus [7] was Active.
`O=C(O)[C@H]1C[C@@H](Cl)C[C@@H](c2cccc3ccccc23)O1` (relative stereo): the Activity result in the data set with Mus musculus [1], in the data set on Mus musculus [2], with Mus musculus [5], in the data set on Mus musculus [6], in the data set with Mus musculus [8] and in the data set on Mus musculus [9] was “Non-toxic” in each case. Besides, the LD50 in [3] was more than 2000 mg/kg. For the same compound, the inhibition in vivo at 30 mg/kg in the data set with Mus musculus [4] came out at 54.4%. Further, in the data set on Mus musculus [7], the result was inactive.

Values taken from ChEMBL document CHEMBL2150887, “Design, Prins-cyclization reaction promoting diastereoselective synthesis of 10 new tetrahydropyran derivatives and in vivo antinociceptive evaluations” (Eur J Med Chem, 2012).
